In brackets after ≈: the same amount, converted by molar mass.
Assays:
Escherichia coli [1] = test: Synergistic antibacterial activity against Escherichia coli NCTC 12923 assessed as fold change in rifampicin MIC at <=0.25 times MIC incubated for overnight by microbroth dilution checkerboard assay relative to rifampicin alone; type: functional
Summary of the method: (§1)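 Checkerboard microdilution under MIC conditions (TSB, overnight, 37 °C). Two-fold series of each agent were combined on one plate before bacteria were added, and single-agent MICs were measured on the same plate. FIC = sum of combination MIC/alone MIC for each agent, taken from the most synergistic well. Three independent repeats, mean ± SD. ≤0.5 was taken as strong synergy and 0.5–<1 as weak.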

Klebsiella pneumoniae [2] = test: Synergistic antibacterial activity against […] Klebsiella pneumoniae M6 assessed as rifampicin MIC at <=0.25 times MIC incubated for overnight by microbroth dilution checkerboard assay; type: functional
Summary of the method: (§2)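 Checkerboard run under the MIC conditions (TSB, overnight, 37 °C). Antibiotic and lipoguanidine 2-fold series were combined on one plate before bacteria were added. Growth/no-growth was scored as for the MIC (<0.1 OD600). Single-agent MICs were measured on the same plates. Three independent repeats were done.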

Acinetobacter baumannii [3] = test: Synergistic antibacterial activity against Acinetobacter baumannii AYE assessed as rifampicin MIC at <=0.25 times MIC incubated for overnight by microbroth dilution checkerboard assay; type: functional; summary of the method: as §1
Pseudomonas aeruginosa [4] = test: Synergistic antibacterial activity against Pseudomonas aeruginosa PAO1 assessed as rifampicin MIC at <=0.25 times MIC incubated for overnight by microbroth dilution checkerboard assay; type: functional
Summary of the method: (§3)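 Checkerboard microdilution in Tryptic Soy Broth, run like the MIC assay. Overnight TSB cultures were back-diluted to OD 0.01 and added 1:1 to the combined two-fold series of both agents, then incubated overnight at 37 °C. Growth/no-growth was called at <0.1 OD600. MICs alone were read on the same plates. FIC index came from the most synergistic well; three independent repeats, mean ± SD.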

Acinetobacter baumannii [5] = test: Synergistic antibacterial activity against Acinetobacter baumannii ATCC 17978 assessed as fold change in rifampicin MIC at <=0.25 times MIC incubated for overnight by microbroth dilution checkerboard assay relative to rifampicin alone; type: functional; summary of the method: as §1
Pseudomonas aeruginosa [6] = test: Synergistic antibacterial activity against Pseudomonas aeruginosa PAO1 assessed as fold change in rifampicin MIC at <=0.25 times MIC incubated for overnight by microbroth dilution checkerboard assay relative to rifampicin alone; type: functional; summary of the method: as §3
Acinetobacter baumannii [7] = test: Synergistic antibacterial activity against Acinetobacter baumannii ATCC 17978 assessed as rifampicin MIC at <=0.25 times MIC incubated for overnight by microbroth dilution checkerboard assay; type: functional; summary of the method: as §1
Acinetobacter baumannii [8] = test: Synergistic antibacterial activity against Acinetobacter baumannii AYE assessed as fold change in rifampicin MIC at <=0.25 times MIC incubated for overnight by microbroth dilution checkerboard assay relative to rifampicin alone; type: functional; summary of the method: as §1
Klebsiella pneumoniae [9] = test: Synergistic antibacterial activity against Klebsiella pneumoniae NCTC 13368 assessed as fold change in rifampicin MIC at <=0.25 times MIC incubated for overnight by microbroth dilution checkerboard assay relative to rifampicin alone; type: functional; summary of the method: as §2
Klebsiella pneumoniae [10] = test: Synergistic antibacterial activity against Klebsiella pneumoniae NCTC 13368 assessed as rifampicin MIC at <=0.25 times MIC incubated for overnight by microbroth dilution checkerboard assay; type: functional; summary of the method: as §1
Pseudomonas aeruginosa [11] = test: Synergistic antibacterial activity against Pseudomonas aeruginosa NCTC 13437 assessed as fold change in rifampicin MIC at <=0.25 times MIC incubated for overnight by microbroth dilution checkerboard assay relative to rifampicin alone; type: functional; summary of the method: as §3
Escherichia coli [12] = test: Synergistic antibacterial activity against Escherichia coli NCTC 12923 assessed as rifampicin MIC at <=0.25 times MIC incubated for overnight by microbroth dilution checkerboard assay; type: functional; summary of the method: as §1
Pseudomonas aeruginosa [13] = test: Synergistic antibacterial activity against Pseudomonas aeruginosa NCTC 13437 assessed as rifampicin MIC at <=0.25 times MIC incubated for overnight by microbroth dilution checkerboard assay; type: functional; summary of the method: as §3
Pseudomonas aeruginosa [14] = test: Antibacterial activity against Pseudomonas aeruginosa NCTC 13437 assessed as bacterial growth inhibition incubated for overnight by microbroth dilution method; type: functional
Summary of the method: (§4)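 Broth microdilution in Tryptic Soy Broth. DMSO stocks were diluted in TSB as 2-fold series. Overnight TSB cultures were back-diluted to OD 0.01 and mixed 1:1 with compound. Incubation was overnight at 37 °C. MIC was the lowest concentration without visible growth (<0.1 OD600). DMSO vehicle was checked at equivalent concentrations.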

Acinetobacter baumannii [15] = test: Antibacterial activity against Acinetobacter baumannii ATCC 17978 assessed as bacterial growth inhibition incubated for overnight by microbroth dilution method; type: functional; summary of the method: as §4
Klebsiella pneumoniae [16] = test: Antibacterial activity against Klebsiella pneumoniae M6 assessed as bacterial growth inhibition incubated for overnight by microbroth dilution method
Escherichia coli [17] = test: Antibacterial activity against Escherichia coli NCTC 12923 assessed as bacterial growth inhibition incubated for overnight by microbroth dilution method; type: functional; summary of the method: as §4
Klebsiella pneumoniae [18] = test: Antibacterial activity against ESBL Klebsiella pneumoniae NCTC 13368 assessed as bacterial growth inhibition incubated for overnight by microbroth dilution method
Pseudomonas aeruginosa [19] = test: Antibacterial activity against Pseudomonas aeruginosa PAO1 assessed as bacterial growth inhibition incubated for overnight by microbroth dilution method; type: functional; summary of the method: as §4
Acinetobacter baumannii [20] = test: Antibacterial activity against Acinetobacter baumannii AYE assessed as bacterial growth inhibition incubated for overnight by microbroth dilution method; type: functional; summary of the method: as §4
Enterococcus faecium = test: Antibacterial activity against vancomycin resistant Enterococcus faecium NCTC 12204 assessed as bacterial growth inhibition incubated for overnight by microbroth dilution method; type: functional
Summary of the method: (§5)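 Microbroth dilution in Tryptic Soy Broth. DMSO stocks were diluted in TSB as 2-fold series. Overnight TSB cultures were back-diluted to OD 0.01 and mixed 1:1 with compound. Incubation was overnight at 37 °C. MIC is the lowest concentration with no visible growth (<0.1 OD600). DMSO at equivalent concentrations was checked.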

Staphylococcus aureus [21] = test: Antibacterial activity against methicillin sensitive Staphylococcus aureus ATCC 9144 assessed as bacterial growth inhibition incubated for overnight by microbroth dilution method; type: functional; summary of the method: as §5
Enterococcus faecalis [22] = test: Antibacterial activity against vancomycin sensitive Enterococcus faecalis NCTC 775 assessed as bacterial growth inhibition incubated for overnight by microbroth dilution method
Staphylococcus aureus [23] = test: Antibacterial activity against methicillin sensitive Staphylococcus aureus 1199B assessed as bacterial growth inhibition incubated for overnight by microbroth dilution method; type: functional; summary of the method: as §5
Staphylococcus aureus [24] = test: Antibacterial activity against methicillin resistant Staphylococcus aureus NCTC 13616 assessed as bacterial growth inhibition incubated for overnight by microbroth dilution method; type: functional; summary of the method: as §5
Staphylococcus aureus [25] = test: Antibacterial activity against methicillin resistant Staphylococcus aureus USA 300 assessed as bacterial growth inhibition incubated for overnight by microbroth dilution method; type: functional; summary of the method: as §5
Enterococcus faecalis [26] = test: Antibacterial activity against vancomycin resistant Enterococcus faecalis NCTC 12201 assessed as bacterial growth inhibition incubated for overnight by microbroth dilution method; type: functional; summary of the method: as §5

SMILES	fold change (FC) (Escherichia coli [1])	MIC (Klebsiella pneumoniae [2]) [µg/mL]	MIC (Acinetobacter baumannii [3]) [µg/mL]	MIC (Pseudomonas aeruginosa [4]) [µg/mL]	fold change (FC) (Acinetobacter baumannii [5])	fold change (FC) (Pseudomonas aeruginosa [6])	MIC (Acinetobacter baumannii [7]) [µg/mL]	fold change (FC) (Acinetobacter baumannii [8])	fold change (FC) (Klebsiella pneumoniae [9])	MIC (Klebsiella pneumoniae [10]) [µg/mL]	fold change (FC) (Pseudomonas aeruginosa [11])	MIC (Escherichia coli [12]) [µg/mL]	MIC (Pseudomonas aeruginosa [13]) [µg/mL]	MIC (Pseudomonas aeruginosa [14]) [µg/mL]	MIC (Acinetobacter baumannii [15]) [µg/mL]	MIC (Klebsiella pneumoniae [16]) [µg/mL]	MIC (Escherichia coli [17]) [µg/mL]	MIC (Klebsiella pneumoniae [18]) [µg/mL]	MIC (Pseudomonas aeruginosa [19]) [µg/mL]	MIC (Acinetobacter baumannii [20]) [µg/mL]	also measured
CCCCCCCC/C=C\CCCCCCCCNC(=N)NCCCCCCCCCC	0	64	32	64	0	0	8	0	0	128	0	32	64								
CCCCCCCCCCNC(=N)NCCCC(=O)O	0	32	8	32	0	0	2	0	0	32	0	32	32								
CO[C@H]1/C=C/O[C@@]2(C)Oc3c(C)c(O)c4c(O)c(c(/C=N/N5CCN(C)CC5)c(O)c4c3C2=O)NC(=O)/C(C)=C\C=C\[C@H](C)[C@H](O)[C@@H](C)[C@@H](O)[C@@H](C)[C@H](OC(C)=O)[C@@H]1C [RIFAMPIN]														32 (≈ 38.9 µM)	4 (≈ 4.86 µM)	32 (≈ 38.9 µM)	16 (≈ 19.4 µM)	32 (≈ 38.9 µM)	32 (≈ 38.9 µM)	16 (≈ 19.4 µM)	
CCCCCCCCCCNC(=N)NCCCCCCCCCC	0	32	≤ 0.125	64	>=4	0	≤ 0.125	>=4	0	64	0	8	64		32 (≈ 94.2 µM)		64 (≈ 188 µM)	16 (≈ 47.1 µM)		16 (≈ 47.1 µM)	
CCCCCCCCCCCC(=O)NCCCC	0	32	16	32	0	0	4	0	0	32	0	32	32								
CCCCCCCC/C=C\CCCCCCCCNC(=N)NCCN(CCN)CCN														32 (≈ 72.9 µM)	64 (≈ 146 µM)	> 128	8 (≈ 18.2 µM)	> 128	64 (≈ 146 µM)	128 (≈ 292 µM)	MIC (Enterococcus faecium): 4 µg/mL (≈ 9.12 µM); MIC (Staphylococcus aureus [21]): 8 µg/mL (≈ 18.2 µM); MIC (Enterococcus faecalis [22]): 4 µg/mL (≈ 9.12 µM); MIC (Staphylococcus aureus [23]): 4 µg/mL (≈ 9.12 µM); MIC (Staphylococcus aureus [24]): 4 µg/mL (≈ 9.12 µM); MIC (Staphylococcus aureus [25]): 4 µg/mL (≈ 9.12 µM); MIC (Enterococcus faecalis [26]): 4 µg/mL (≈ 9.12 µM)
CCCCCCCCCCNC(=N)NCCCC	>=4	≤ 0.125	≤ 0.125	16	>=4	0	≤ 0.125	>=4	>=4	≤ 0.125	0	≤ 0.125	16		16 (≈ 62.6 µM)		16 (≈ 62.6 µM)	16 (≈ 62.6 µM)		16 (≈ 62.6 µM)	
CCCCCCCC/C=C\CCCCCCCC(=O)NCCCCN	0	64	16	64	0	0	4	0	0	32	0	32	64								
CO[C@@H]1[C@@H](OC(N)=O)[C@@H](O)[C@H](Oc2ccc3c(O)c(NC(=O)c4ccc(O)c(CC=C(C)C)c4)c(=O)oc3c2C)OC1(C)C [NOVOBIOCIN]														> 128	8 (≈ 13.1 µM)	> 128	> 128	> 128	> 128	8 (≈ 13.1 µM)	
CCCCCCCC/C=C\CCCCCCCCNC(=N)NCCCCCCCCNC(=N)NCCCCCCCC/C=C\CCCCCCCC														> 128	128 (≈ 176 µM)	> 128	128 (≈ 176 µM)	> 128	> 128	> 128	MIC (Enterococcus faecium): 32 µg/mL (≈ 43.9 µM); MIC (Staphylococcus aureus [21]): 64 µg/mL (≈ 87.8 µM); MIC (Enterococcus faecalis [22]): 64 µg/mL (≈ 87.8 µM); MIC (Staphylococcus aureus [23]): 32 µg/mL (≈ 43.9 µM); MIC (Staphylococcus aureus [24]): > 64 µg/mL; MIC (Staphylococcus aureus [25]): 64 µg/mL (≈ 87.8 µM); MIC (Enterococcus faecalis [26]): > 64 µg/mL
CCCCCCCC/C=C\CCCCCCCCNC(=N)NCCCCCCCCN														> 128	8 (≈ 18.3 µM)	> 128	16 (≈ 36.6 µM)	32 (≈ 73.3 µM)	> 128	32 (≈ 73.3 µM)	MIC (Enterococcus faecium): 4 µg/mL (≈ 9.16 µM); MIC (Staphylococcus aureus [21]): 4 µg/mL (≈ 9.16 µM); MIC (Enterococcus faecalis [22]): 4 µg/mL (≈ 9.16 µM); MIC (Staphylococcus aureus [23]): 4 µg/mL (≈ 9.16 µM); MIC (Staphylococcus aureus [24]): 4 µg/mL (≈ 9.16 µM); MIC (Staphylococcus aureus [25]): 2 µg/mL (≈ 4.58 µM); MIC (Enterococcus faecalis [26]): 2 µg/mL (≈ 4.58 µM)
CCCCCCCCCCCCCCCCCCNC(=O)NCCCCN	0	16	0.5	16	0	0	2	0	0	32	0	16	16								
CCCCCCCCCCCC(=O)NCCCCN	0	32	32	64	0	0	4	0	0	128	0	32	32								
CCCCCCCCCCNC(=N)NCCCCN1CCCC1	>=4	≤ 0.125	≤ 0.125	0.5	>=4	>=4	≤ 0.125	>=4	>=4	0.5	>=4	≤ 0.125	2								
CCCCCCCCCCNC(=N)NCCCCN(C)C	>=4	≤ 0.125	≤ 0.125	0.5	>=4	>=4	≤ 0.125	>=4	>=4	1	>=4	≤ 0.125	0.5								
